The source of these data is PubChem BioAssay.

Assay [1] in a line: Her2 expression decrease, cell viability multiplex – SKBR3 breast tumor cells, AlphaScreen, ATP viability, primary screen (AID 461;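 active means Her2 level under about 52% in both replicate screens, with viability over 70% of control, limit read from the data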;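 on Her2 level: lower value means less Her2 protein in the cells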;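 on viability: percent of carrier control wells set as 100% viability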). To be noted: SKBR3 Her2 protein level, 18-24 h, measured here: SKBR3 viability, ATP luminescence, at 10 µM.
The target in assay [2] is Receptor tyrosine-protein kinase erbB-2 (Homo sapiens) (UniProt P04626). Described as above. Particulars: 18-24 h, at 10 µM, stronger effect = lower value.
Sequence of Receptor tyrosine-protein kinase erbB-2 (Homo sapiens) (P04626 whole entry, looked up): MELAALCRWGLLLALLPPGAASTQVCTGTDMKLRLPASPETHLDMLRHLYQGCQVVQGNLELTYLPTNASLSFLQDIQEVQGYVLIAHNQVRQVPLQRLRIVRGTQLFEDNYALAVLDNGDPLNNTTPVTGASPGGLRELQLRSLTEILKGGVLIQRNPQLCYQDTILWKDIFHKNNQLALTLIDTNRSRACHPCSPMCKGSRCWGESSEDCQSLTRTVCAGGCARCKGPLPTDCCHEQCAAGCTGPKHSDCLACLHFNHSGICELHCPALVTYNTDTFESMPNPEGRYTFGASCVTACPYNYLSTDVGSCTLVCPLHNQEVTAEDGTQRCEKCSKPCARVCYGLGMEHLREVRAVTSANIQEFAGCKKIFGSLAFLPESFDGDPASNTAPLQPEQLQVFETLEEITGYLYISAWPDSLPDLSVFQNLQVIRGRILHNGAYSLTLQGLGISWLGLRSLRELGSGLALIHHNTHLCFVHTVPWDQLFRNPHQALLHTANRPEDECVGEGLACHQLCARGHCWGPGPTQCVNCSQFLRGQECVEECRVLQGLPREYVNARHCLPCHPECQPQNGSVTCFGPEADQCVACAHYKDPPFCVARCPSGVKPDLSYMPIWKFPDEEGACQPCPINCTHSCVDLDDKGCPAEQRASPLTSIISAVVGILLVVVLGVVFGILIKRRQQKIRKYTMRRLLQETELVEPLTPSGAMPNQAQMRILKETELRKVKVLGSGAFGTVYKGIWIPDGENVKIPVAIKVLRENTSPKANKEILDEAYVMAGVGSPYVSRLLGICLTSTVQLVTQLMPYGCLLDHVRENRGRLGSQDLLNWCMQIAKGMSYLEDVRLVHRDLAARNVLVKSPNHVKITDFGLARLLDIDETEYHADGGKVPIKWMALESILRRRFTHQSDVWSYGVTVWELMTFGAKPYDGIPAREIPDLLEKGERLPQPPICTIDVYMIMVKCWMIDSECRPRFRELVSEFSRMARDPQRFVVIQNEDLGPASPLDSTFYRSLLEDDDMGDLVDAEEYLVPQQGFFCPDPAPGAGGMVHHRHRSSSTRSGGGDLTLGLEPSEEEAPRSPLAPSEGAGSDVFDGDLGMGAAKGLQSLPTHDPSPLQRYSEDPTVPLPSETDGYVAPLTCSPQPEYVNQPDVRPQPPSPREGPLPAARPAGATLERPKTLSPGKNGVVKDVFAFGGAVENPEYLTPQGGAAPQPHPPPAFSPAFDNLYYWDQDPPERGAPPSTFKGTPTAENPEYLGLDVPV
A short description of assay [3]: reduced viability of SK-BR-3 breast cancer cells – cell-based, 24 h, human, pilot screen (AID 572;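 active means viability at or below 10% of carrier control in both of two separate runs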;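 further: compound exposure lasted between 18 and 24 h rather than exactly 24 h; 100% = carrier-treated control wells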). To be noted: SK-BR-3 viability, CellTiter-Glo luminescence, at 10 µM, stronger effect = lower value.
Assay [4] in a line: HUVEC growth inhibition – cell-based, human, primary screen (AID 575;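 active means viability at or below 30% in both replicate assays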;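 further: 100% = median of untreated cell wells with 0.1% DMSO on each plate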). To be noted: HUVEC proliferation, CellTiter-Glo luminescence, 72 h; at 10 µM; stronger effect = lower value. In outline:
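Test system: primary human umbilical vein endothelial cells; medium: endothelial basal medium with 2% FBS plus growth supplements; dosing: 10 µM compound only; times: 72 h treatment at 37 °C; signal: CTG luminescence; read-out: % viability relative to median vehicle-well signal on each plate; control set: vehicle and MePR control wells; plate: 384-well, collagen-coated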

Assay [5] in a line: H69AR cell proliferation blockers – human, duplicate replicates, primary screen (AID 580;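 active means viability at or under a set limit in both replicates, limit being median viability minus 3 SD, cut at about 48% in these data, passing the limit was not always enough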;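 further: 100% = mean luminescence of untreated wells and 0% = no signal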). Particulars: H69AR lung tumor cells viability, ATP luminescence, 72 h; at 10 µM; stronger effect = lower value.
Assay [6] in a line: MRP1 drug-resistance reversers in H69AR cells – cell-based, doxorubicin co-treatment, pilot screen (AID 601;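 active means viability loss from added drug above about 55%, and viability with drug at most 40%, in both replicates, limit read from the data, passing the limit was not always enough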). To be noted: CellTiter-Glo, 72 h, at 10 µM; for differential viability (reversal): stronger effect = higher value.
Assay [7] can be described thus: yeast transport mutant growth inhibition pilot in 384-well plates, post-Golgi transport modulator project (AID 636; in the data active means inhibition above about 31%). To be noted: absorbance 615 nm, about 18 h, stronger effect = higher value.
Assay [8] can be described thus: growth suppression of yeast trafficking mutant, preliminary HTS, modulators of trafficking downstream of Golgi apparatus project, 1536-format plate, OD 615 nm (AID 637). To be noted: yeast transport mutant growth, absorbance 615 nm, 18 h; stronger effect = higher value.
Setting [9] is: H69AR cells + 2 uM doxorubicin, measured here: viability with 2 uM doxorubicin, stronger effect = lower value.
[10] abbreviates: H69AR cells, compound alone cytotoxicity.

Values joined by “and” are separate entries in the source; they are usually repeats but may differ in a detail not shown here. Identical values can stand only once. Active and inactive are the calls of the source. Unless noted, no stated cut-off is given here; in the data, active means inhibition above about 30%; inactive means the rest.

For the compound `COc1ccc2c(c1)[nH]c1c(=O)n(CCN(C)C)cnc12`, the viability is 105% in assay [1]; 105% (inactive) in assay [3]; 104% (inactive) in assay [4]; 91.8% (inactive) in assay [5]; 100% in assay [6] (setting [9]); 91.8% in assay [6] (setting [10]). Also, in assay [2], the Her2 level was 85.5% (inactive). In addition, the differential viability (reversal) in assay [6] (H69AR cells + 2 uM doxorubicin) was -8.28% (inactive). Also, the inhibition in assay [7] is -3.16% (inactive); in assay [8], 1.48% (inactive).
On to `CC(C)[C@H](NC(=O)[C@@H]1CSCN1C(=O)OC(C)(C)C)C(=O)NCC1CCC(C(=O)O)CC1` (stereo not given in full), for which the viability in assay [1] was 105%; in assay [3] it was 105% (inactive); in assay [4], 113% (inactive); in assay [5], 102% (inactive); in assay [6] (setting [9]), 99.3%; in assay [6] (setting [10]), 102%. Also, the Her2 level in assay [2] is 104% (inactive). For the same compound, the differential viability (reversal) in assay [6] (H69AR cells + 2 uM doxorubicin) is 2.67% (inactive). The inhibition in assay [7] was -3.33% (inactive); in assay [8], -3.23% (inactive).
On to `Cc1ccc(S(=O)(=O)N2CCN(CCO)CC2)cc1-c1nnc2c3ccccc3c(C)nn12`, for which the viability was 104% in assay [1]; 104% (inactive) in assay [3]; 99.4% (inactive) in assay [4]; 96.2% (inactive) in assay [5]; 94.2% in assay [6] (setting [9]); 96.2% in assay [6] (setting [10]). For the same compound, in assay [2], the Her2 level was 94% (inactive). Also, in assay [6] (H69AR cells + 2 uM doxorubicin), the differential viability (reversal) was 2.01% (inactive). Besides, the inhibition in assay [7] was -5.07% (inactive); in assay [8], -2.79% (inactive).
Consider `CCOC(=O)C1CCN(c2c(Nc3ccc4c(c3)OCCO4)c(=O)c2=O)CC1`, for which the viability in assay [1] is 82.5%; in assay [3], 82.5% (inactive); in assay [4], 88% (inactive); in assay [5], 88.4% (inactive); in assay [6] (setting [9]), 89.2%; in assay [6] (setting [10]) it was 88.4%. The Her2 level in assay [2] was 100% (inactive). The differential viability (reversal) in assay [6] (H69AR cells + 2 uM doxorubicin) is -0.805% (inactive). For the same compound, the inhibition is 1.03% (inactive) in assay [7] and 3.17% (inactive) in assay [8].
For `O=C(COc1ccccc1)N1CCN(C(=O)c2cccc(F)c2)CC1`, the viability in assay [1] was 112%; in assay [3], 112% (inactive); in assay [4], 102% (inactive); in assay [5] it was 101% (inactive); in assay [6] (setting [9]), 86.7%; in assay [6] (setting [10]), 101%. Besides, in assay [2], the Her2 level is 90% (inactive). Moreover, the differential viability (reversal) in assay [6] (H69AR cells + 2 uM doxorubicin) was 13.9% (inactive). The values for the inhibition in assay [7] and in assay [8] were -8.11% (inactive) and 6.72% (inactive), respectively.
As for `COc1ccc(CCn2c(C)cc(C(=O)CSc3nnnn3C)c2C)cc1`, the viability in assay [1] is 99.5%; in assay [3] it was 99.5% (inactive); in assay [4] it was 81.7% (inactive); in assay [5], 101% (inactive); in assay [6] (setting [9]) it was 104%; in assay [6] (setting [10]), 101%. The Her2 level in assay [2] was 144% (inactive). The differential viability (reversal) in assay [6] (H69AR cells + 2 uM doxorubicin) was -3.11% (inactive). In addition, the inhibition in assay [7] was -0.13% (inactive); in assay [8], -1.83% (inactive).
Take `COc1ccc2c(c1OC)C(=O)OC2C1c2c(cc3c(c2OC)OCO3)CCN1C` (stereo not given): the viability in assay [1] was 89%; in assay [3], 89% (inactive) and 83% (inactive); in assay [4], 70.2% (inactive) and 90.3% (inactive); in assay [5] it was 73.8% (inactive); in assay [6] (setting [9]), 91.6% and 97%; in assay [6] (setting [10]), 51.7% and 73.8%. Further, in assay [2], the Her2 level was 90.5% (inactive). The differential viability (reversal) in assay [6] (H69AR cells + 2 uM doxorubicin) was -40% (inactive) and -23.1% (inactive). Also, the inhibition is 1.95% (inactive) and -2.86% (inactive) in assay [7]; 4.92% (inactive) and 5.33% (inactive) in assay [8].
For the compound `CC1CN=C(N(C(=O)Nc2ccccc2)c2ccc(S(=O)(=O)N3CCOCC3)cc2)S1` (stereo not given), the viability in assay [1] is 95.5%; in assay [3] it was 95.5% (inactive); in assay [4], 91.5% (inactive); in assay [5] it was 95.3% (inactive); in assay [6] (setting [9]), 78.5%; in assay [6] (setting [10]), 95.3%. Besides, the Her2 level in assay [2] was 108% (inactive). In assay [6] (H69AR cells + 2 uM doxorubicin), the differential viability (reversal) was 16.8% (inactive). Further, the inhibition in assay [7] was -0.51% (inactive); in assay [8], -8.67% (inactive).
For `Nc1cc(-c2ccc(Br)cc2)nn1S(=O)(=O)c1ccccc1`, the viability in assay [1] was 90%; in assay [3] it was 90% (inactive); in assay [4], 74.2% (inactive); in assay [5], 88% (inactive); in assay [6] (setting [9]) it was 87.5%; in assay [6] (setting [10]) it was 88%. In addition, the Her2 level in assay [2] is 108% (inactive). Moreover, the differential viability (reversal) in assay [6] (H69AR cells + 2 uM doxorubicin) was 0.535% (inactive). Also, the values for the inhibition in assay [7] and in assay [8] were 0.26% (inactive) and 3.67% (inactive), respectively.
Take `C[C@H](NC(=O)OC(C)(C)C)C(=O)NCC1CCC(C(=O)O)CC1` (stereo not given in full): the viability is 101% in assay [1]; 101% (inactive) in assay [3]; 103% (inactive) in assay [4]; 108% (inactive) in assay [5]; 96.4% in assay [6] (setting [9]); 108% in assay [6] (setting [10]). Further, the Her2 level in assay [2] is 97% (inactive). Also, the differential viability (reversal) in assay [6] (H69AR cells + 2 uM doxorubicin) is 11.7% (inactive). Further, the inhibition in assay [7] is -5.73% (inactive); in assay [8], -1.29% (inactive).
Turning to `COCCn1c(C)cc(C(=O)COC(=O)CCN2C(=O)c3ccccc3C2=O)c1C`, the viability was 94.5% in assay [1]; 94.5% (inactive) in assay [3]; 97.9% (inactive) in assay [4]; 96.6% (inactive) in assay [5]; 91.1% in assay [6] (setting [9]); 96.6% in assay [6] (setting [10]). Moreover, in assay [2], the Her2 level is 98.5% (inactive). Further, the differential viability (reversal) in assay [6] (H69AR cells + 2 uM doxorubicin) is 5.55% (inactive). For the same compound, the inhibition was -5.33% (inactive) in assay [7] and 0.65% (inactive) in assay [8].
On to `c1coc(-c2nnc(NC3=NCCC3)o2)c1`, for which the viability in assay [1] is 100%; in assay [3] it was 100% (inactive); in assay [4], 97.2% (inactive); in assay [5] it was 98.7% (inactive); in assay [6] (setting [9]), 87.3%; in assay [6] (setting [10]) it was 98.7%. Besides, the Her2 level in assay [2] is 94% (inactive). In addition, in assay [6] (H69AR cells + 2 uM doxorubicin), the differential viability (reversal) was 11.4% (inactive). Besides, the inhibition in assay [7] is -5.34% (inactive); in assay [8], -10.2% (inactive).
As to `COc1cccc(S(=O)(=O)Nc2cccnc2)c1`, the viability is 98% in assay [1]; 98% (inactive) in assay [3]; 88.2% (inactive) in assay [4]; 103% (inactive) in assay [5]; 90.3% in assay [6] (setting [9]); 103% in assay [6] (setting [10]). Also, the Her2 level in assay [2] was 107% (inactive). For the same compound, in assay [6] (H69AR cells + 2 uM doxorubicin), the differential viability (reversal) was 12.3% (inactive). The inhibition in assay [7] is -0.4% (inactive); in assay [8], -3.71% (inactive).
Take `Nc1nc(-n2cnnc2)nn1-c1ccccc1`: the viability was 92% in assay [1]; 92% (inactive) in assay [3]; 85.6% (inactive) in assay [4]; 101% (inactive) in assay [5]; 89.9% in assay [6] (setting [9]); 101% in assay [6] (setting [10]). Moreover, the Her2 level in assay [2] was 116% (inactive). Besides, the differential viability (reversal) in assay [6] (H69AR cells + 2 uM doxorubicin) is 11.4% (inactive). Further, the values for the inhibition in assay [7] and in assay [8] were 0.13% (inactive) and -8.5% (inactive), respectively.
